pIC50: −log10 of the molar value.
Legend:
[1] = target: T1, Protease (Human immunodeficiency virus 1, UniProt Q9YQ12); test: Inhibition of purified HIV-1 protease using [Arg-Glu(EDANS)-Ser-Gin-Asn-Tyr-Ile-Val-Gin-Lys(dabcyl)-Arg) as fluorogenic substrate by fluorescence assay
Procedure, shortened: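 Wild-type HIV-1 protease, cloned, expressed in Escherichia coli and purified. Inhibitors dissolved in DMSO and diluted. Incubation at 30 °C in 0.1 M sodium acetate, 1 M NaCl, 1 mM DTT, 1 mM EDTA, 3% DMSO, pH 5.0, with the EDANS/dabcyl fluorogenic peptide substrate. Cleavage read by fluorescence in a microplate reader.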

[2] = target: T1, Protease; test: Inhibition of purified HIV-1 protease using [Arg-Glu(EDANS)-Ser-Gin-Asn-Tyr-Ile-Val-Gin-Lys(dabcyl)-Arg) as fluorogenic substrate at 50 ng/ml by fluorescence assay
[3] = target: T1, Protease; test: Inhibition of purified HIV-1 protease using [Arg-Glu(EDANS)-Ser-Gin-Asn-Tyr-Ile-Val-Gin-Lys(dabcyl)-Arg) as fluorogenic substrate at 10 ng/ml by fluorescence assay
[4] = target: T1, Protease; test: Inhibition of purified HIV-1 protease using [Arg-Glu(EDANS)-Ser-Gin-Asn-Tyr-Ile-Val-Gin-Lys(dabcyl)-Arg) as fluorogenic substrate at 2 ng/ml by fluorescence assay
[5] = target: T1, Protease; test: Inhibition of purified HIV-1 protease using [Arg-Glu(EDANS)-Ser-Gin-Asn-Tyr-Ile-Val-Gin-Lys(dabcyl)-Arg) as fluorogenic substrate at 0.4 ng/ml by fluorescence assay
[6] = target: T1, Protease; test: Inhibition of purified HIV-1 protease using [Arg-Glu(EDANS)-Ser-Gin-Asn-Tyr-Ile-Val-Gin-Lys(dabcyl)-Arg) as fluorogenic substrate at 0.08 ng/ml by fluorescence assay
[7] = target: Protease (Human immunodeficiency virus 1) (UniProt Q9YQ12); test: Inhibition of purified HIV-1 protease using [Arg-Glu(EDANS)-Ser-Gin-Asn-Tyr-Ile-Val-Gin-Lys(dabcyl)-Arg) as fluorogenic substrate at 10 nM by fluorescence assay
Chain of Protease (Human immunodeficiency virus 1) (Q9YQ12 as listed by the source): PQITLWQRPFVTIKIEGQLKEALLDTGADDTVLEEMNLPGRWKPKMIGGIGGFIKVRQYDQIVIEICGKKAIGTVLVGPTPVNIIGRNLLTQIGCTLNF

T1 sequence (Q9YQ12 whole entry): as the sequence (Q9YQ12 as listed by the source) above

Row | Structure (SMILES) | pIC50 [1] | Inhibition [2] [%] | Inhibition [3] [%] | Inhibition [4] [%] | Inhibition [5] [%] | Inhibition [6] [%] | inhibition [7] [%]
1 | CC(C)CN(C[C@@H](O)[C@H](Cc1ccccc1)NC(=O)O[C@H]1CO[C@H]2[C@@H]1OC[C@H]2O[N+](=O)[O-])S(=O)(=O)c1ccc(N)cc1 | 9.92 | 94.7 | 98.6 | 94.2 | 75.7 | 47.2 | –
2 | COc1ccc(S(=O)(=O)N(CC(C)C)C[C@@H](O)[C@H](Cc2ccccc2)NC(=O)O[C@H]2CO[C@H]3[C@@H]2OC[C@H]3O)cc1 | 10.00 | 97.2 | 98 | 99.5 | 74.2 | 51.4 | –
3 | COc1ccc(S(=O)(=O)N(CC(C)C)C[C@@H](O)[C@H](Cc2ccccc2)NC(=O)O[C@H]2CO[C@H]3[C@@H]2OC[C@H]3OC)cc1 | 10.30 | 96.2 | 102 | 93.5 | 83.2 | 53.7 | –
4 | COc1ccc(S(=O)(=O)N(CC(C)C)C[C@@H](O)[C@H](Cc2ccccc2)NC(=O)O[C@H]2CO[C@H]3[C@@H]2OC[C@H]3O[N+](=O)[O-])cc1 | 9.96 | 93.1 | 100 | 93.1 | 62.6 | 53.7 | –
5 | CC(C)CN(C[C@@H](O)[C@H](Cc1ccccc1)NC(=O)O[C@H]1CO[C@H]2[C@@H]1OC[C@H]2O)S(=O)(=O)c1ccc(N)cc1 | 9.37 | 98.3 | 95.4 | 80.7 | 57.7 | 33.7 | –
6 | CC(C)(C)NC(=O)[C@@H]1CN(Cc2cccnc2)CCN1C[C@@H](O)C[C@@H](Cc1ccccc1)C(=O)N[C@H]1c2ccccc2C[C@H]1O | – | – | – | – | – | – | 96.9
7 | CO[C@@H]1CO[C@H]2[C@@H]1OC[C@@H]2OC(=O)N[C@@H](Cc1ccccc1)[C@H](O)CN(CC(C)C)S(=O)(=O)c1ccc(N)cc1 | 9.44 | 97 | 100 | 103 | 59.6 | 40.6 | –
